Compound activity deposited in PubChem by several laboratories.
Rows were chosen to be rich in hits. Some 4.1% of all compounds tested hit in one or more screens of this group.
STAT1 act – STAT1 signaling activation; NIH 3T3 STAT1-luciferase reporter, IFN-gamma, luminescence; 100% = IFN-gamma alone, no compound; activation (% of control), % at 5.5 µM; 200,000 compounds, 2.6% hits; AID 932;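 active = activation above the screen-wide mean activation plus 3 SD, cut at about 130% in these data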;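 note: raw ratio to IFN-gamma control signal so 100% means no change and 0% no light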
FLuc act counter – firefly luciferase counter-screen for stimulation assays; P08659; ATPlite luciferase biochemical, luminescence, 10 min; 0 = ATP-free wells, 1 = DMSO control; activation factor at 10 µM; 200,000 tested, under 10 active; AID 1027;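 active = luciferase activation factor, scaled between plate controls, of at least 2 with compound at 10 µM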
Target sequence (P08659 whole entry, looked up): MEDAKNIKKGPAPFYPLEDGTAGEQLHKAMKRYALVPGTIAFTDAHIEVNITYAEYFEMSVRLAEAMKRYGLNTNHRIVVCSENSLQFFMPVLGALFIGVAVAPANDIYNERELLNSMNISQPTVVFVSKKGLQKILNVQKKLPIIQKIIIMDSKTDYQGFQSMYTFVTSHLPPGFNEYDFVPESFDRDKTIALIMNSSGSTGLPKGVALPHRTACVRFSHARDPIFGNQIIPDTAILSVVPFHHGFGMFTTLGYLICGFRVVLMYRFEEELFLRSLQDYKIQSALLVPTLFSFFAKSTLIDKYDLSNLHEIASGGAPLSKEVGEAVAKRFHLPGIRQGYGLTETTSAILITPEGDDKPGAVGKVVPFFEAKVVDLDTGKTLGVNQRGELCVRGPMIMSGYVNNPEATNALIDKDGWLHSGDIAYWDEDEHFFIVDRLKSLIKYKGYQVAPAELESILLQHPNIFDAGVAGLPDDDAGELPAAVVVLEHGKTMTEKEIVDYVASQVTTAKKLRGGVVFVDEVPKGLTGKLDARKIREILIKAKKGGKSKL
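System: luciferase plus luciferin reagent, cell-free; medium: PBS as buffer for the ATP substrate; dosing: test compounds dosed from 2 mM stocks in 100% DMSO; timing: 10 min post-reagent at room temperature; measured by: luminescence measurement of luciferase light output; evaluation: luciferase activation, seen as luminescence increase over controls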
NF-kB neuron act – NF-kB expression increase, human neuronal cells; 190,000 compounds, 1.6% hits; AID 1239; NF-kB reporter expression; hits give high values; fold change at 12.5 µM; in the data active = fold change above about 3.3
APP 5'UTR act – activates APP 5'UTR luciferase reporter. 190,000 compounds, 1% hits. SH-SY5Y APP 5'UTR luciferase reporter, luminescence; zero percent = DMSO vehicle wells. activation, % at 2 µM;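 active = activation above a set limit, based on mean plus 3 SD of controls, cut at about 140% in these data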
FLuc inhib CS – counter-screen for luciferase assay inhibitors: firefly luciferase inhibition; inhibition, % at 10 µM; 200,000 compounds, 1.5% hits; AID 1006; P08659; ATPLite firefly luciferase biochemical luminescence, 10 min;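 active = inhibition above about 50% when tested at 10 µM, limit read from the data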
STAT1 activ conf – STAT1 activation, confirmation assay | AID 1262 | 1,200 compounds, 97% hits | shares compounds with STAT1 act | NIH 3T3 STAT1-luciferase reporter, IFN-gamma potentiation, luminescence; 100% = IFN-gamma EC80 alone, no compound | activation (% of control), % at 5.7 µM;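 active = activation above a set limit carried over from the earlier primary STAT1 screen, cut at about 140% in these data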;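 note: simple ratio to median IFN-gamma plus DMSO wells so 0% means no light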
NFkB act – activates NF-kappaB, counter-screen to STAT1 activators; shares compounds with STAT1 act; HEK293T NF-kB luciferase reporter, TNF-alpha stimulated, luminescence; 100% = TNF-alpha with vehicle only; activation (% of control), % at 5.7 µM; AID 1306; 1,200 compounds, 43% hits;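 active = activation above the mean of solvent-only control wells plus 3 SD, set per campaign, cut at about 130% in these data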;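 note: TNF-alpha given at a submaximal dose yielding about 80% of full reporter signal; values are well signal over median control so 100% means no change and 0% no light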
STAT3 act STAT1c – human STAT3 activation in STAT1 activator counter-screen; U3A cells STAT3-luciferase reporter, IL-6, luminescence; cells lack STAT1; 100 = IL-6 alone, no compound effect; shares compounds with STAT1 act; activation (% of control), % at 5.7 µM; 1,200 compounds, 46% hits;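 active = activation above the solvent-only control well mean plus 3 SD, set per plate batch, cut at about 110% in these data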;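 note: 0% = no luminescence and 100% = median IL-6 plus DMSO wells; higher means more STAT3 reporter activation so hits are non-selective activators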
An asterisk follows results filed as active; · = no result shown.

SMILES	STAT1 act	FLuc act counter	NF-kB neuron act	APP 5'UTR act	FLuc inhib CS	STAT1 activ conf	NFkB act	STAT3 act STAT1c
Cc1nonc1C1CCCN1C(=O)c1cc(COc2ccc(F)cc2F)on1 (stereo unspecified)	168*	1	2.7	101	-2	183*	137*	110
O=C1NCC(CN(c2ccccc2)c2ccccc2)O1 (stereo unspecified)	99	1	0.77	0	-3	·	·	·
CC(=O)c1ccc(NC(=O)c2noc3c2CCCCC3)cc1	151*	0.9	5*	161*	8	223*	129	102
O=C(NCc1cccc(C(F)(F)F)c1)c1cccc(Cl)c1Cl	95	1.1	1	-15	-6	·	·	·
CC(=O)N1CCC(=NNC(=O)c2cccs2)CC1	160*	1.1	1.1	117	-8	119	109	104
COc1ccc2c(C)nc(Nc3nc(C)c(C)c(=O)[nH]3)nc2c1	200*	0.8	1.9	2	21	174*	128	111*
Cc1cccc(-n2nnc(C(=O)Nc3ccc(F)cc3)c2N)c1	168*	0.9	5.1*	109	7	196*	130	97
O=C(Nc1nc(-c2ccc(Oc3ccccc3)cc2)cs1)C1=COCCO1	94	1	1	5	-4	·	·	·
CCOC(=O)c1ccc(Nc2cnc3ccccc3n2)cc1	171*	1	5*	136*	1	194*	139*	114*
Cc1cc2c3nonc3ccc2n1C	101	1.1	1	-7	-7	·	·	·
CCOC(=O)c1sc2ccccc2c1OC(=O)c1ccc(C)cc1	103	1.1	0.62	4	-5	·	·	·
CCCC(=O)NNC(=O)c1ccoc1C	96	1.1	1.2	-13	-8	·	·	·
C/C(=N\OC(=O)NC1CCCCC1)c1sc(-c2ccccc2)nc1C	110	1.1	1.9	38	-6	·	·	·
Cc1cccn2c1nc(=S)n2C(=O)c1ccco1	208*	0.1	1	147*	85*	256*	176*	135*
O=[N+]([O-])c1ccc(C2=Nc3cc(Cl)ccc3OC2)cc1	122	1.1	1.3	21	-7	·	·	·
C(=N\N=C\c1ccccc1)/c1ccccc1	158*	0.2	0.98	36	79*	186*	145*	103
CN(C)c1ncc(C(=O)O)cn1	90	1.1	1	17	-8	·	·	·
COc1ccc(OC)c(-n2c(-c3cccc(S(=O)(=O)N(C)C)c3)n[nH]c2=S)c1	101	0.9	1.3	-4	8	·	·	·
N/C(=N\c1nc2ccccc2o1)NC(=O)c1ccccc1F	151*	1	2.1	119	0	162*	124	119*
CCn1c(=O)cc(SCC(=O)Nc2ccc(Cl)cc2)c2ccccc21	92	1	1.5	10	-5	·	·	·
O=C(Nc1ccon1)c1ccc(Cl)s1	102	1	1.2	4	-3	·	·	·
O=c1/c(=C/c2ccccn2)sc2nc3ccccc3n12	184*	0.2	4.8*	66	76*	289*	138*	158*
O=[N+]([O-])c1cccnc1NCCc1ccccc1	151*	1	2.3	76	2	163*	129	117*
COc1ccc(-n2ncc3c(NCC(C)C)ncnc32)cc1	166*	0.3	7*	195*	71*	260*	118	98
CN1CCN(c2ccc([N+](=O)[O-])cc2C(=O)c2ccc(Br)cc2)CC1	106	1	1.2	-69	-1	·	·	·
SMILES	STAT1 act	FLuc act counter	NF-kB neuron act	APP 5'UTR act	FLuc inhib CS	STAT1 activ conf	NFkB act	STAT3 act STAT1c
COc1ccc(CC(=O)Nc2cccc(C(=O)Nc3cccc(C)c3)c2)cc1	99	1	1.4	2	2	·	·	·
O=c1oc2ccccc2cc1-c1nnc(NCc2ccco2)s1	154*	0.9	5.4*	147*	14	188*	139*	112*
CC(=O)Nc1ccc(NC(=O)C(C)OC(=O)CNC(=O)c2sc3ccccc3c2Cl)cc1 (stereo unspecified)	96	0.9	1	36	5	·	·	·
Cc1oc(=O)c(NC(=O)c2ccccc2)cc1C(=O)c1ccccc1	111	0.9	2.4	55	6	·	·	·
Cc1cc(C(=O)Nc2nc(-c3ccccn3)cs2)ccc1[N+](=O)[O-]	96	1	1.4	-9	-4	·	·	·
Cc1cccc2cc3c(N)c(C(=O)N4CCOCC4)sc3nc12	157*	0.9	1.2	-85	12	160*	113	124*
CN(C)c1nc(N)nc(CSc2nc3cc(Cl)ccc3o2)n1	152*	1	2	11	-2	142*	122	90
CCOC(=O)c1sc(NC(=O)c2cc3c(s2)CCC(C)C3)nc1C (stereo unspecified)	98	1	1.7	16	0	·	·	·
Cn1cc(Cl)c(C(=O)Nc2nc3ccc(Cl)cc3s2)n1	151*	0.6	3.2	73	42	171*	138*	100
Nc1cc2nn(-c3ccccc3)nc2cc1Cl	166*	0.5	4.4*	199*	49	238*	133	151*
C=CCNc1nc(-c2ccc(Cl)cc2)cs1	182*	0.6	7.5*	166*	42	215*	141*	99
CN1/C(=C\C(=O)c2cccs2)C(C)(C)c2ccccc21	127	1.1	1.1	-2	-7	·	·	·
NC(=O)c1ccc(NC(=O)COC(=O)C2(c3cccc(F)c3)CCCC2)cc1	92	1	0.93	-11	-4	·	·	·
COc1ccc(N/N=C(\C#N)C(=N)N2CCOCC2)cc1	116	0.9	1.2	51	9	·	·	·
Nc1ccc2nc(N3CCOCC3)sc2c1	122	0.9	1	53	11	·	·	·
CCCCOc1ccc(-c2csc(N)n2)cc1[N+](=O)[O-]	156*	0.7	5.4*	142*	30	192*	141*	110
COC(=O)c1sc(NC(=O)c2cc3c(s2)CCCC3)nc1C	155*	0.7	5.7*	89	29	202*	127	111*
CCCCNc1ncnc2c1cnn2-c1ccc(Cl)cc1	158*	0.8	7.2*	-33	17	249*	140*	106
